Measured values reported in ChEMBL document CHEMBL3108761, “Phenanthroline-2,9-bistriazoles as selective G-quadruplex ligands” (Eur J Med Chem, 2014).
Calls of active or inactive are those of the source. The rule behind the calls is not given here.

What was measured:
Homo sapiens [1] = organism: Homo sapiens; assay: Ratio of Kd for c-KIT G-quadruplex 5'-biotin-d[T9G3CG3CGCGAG3AG4]-3' (unknown origin) to Kd for human telomeric 5'-biotin-d[T7(T2AG3)4]-3'
Homo sapiens [2] = organism: Homo sapiens; assay: Binding affinity to human telomeric 5'-FAMd(G3[T2AG3]3)-TAMRA-3' assessed as melting temperature at 0.5 uM by FRET assay
Method in brief: (§1)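 K+ buffer: 10 mM KCl, 100 mM LiCl, 10 mM cacodylate, pH 7.3. FAM/TAMRA dual-labelled probes were diluted to 400 nM, annealed at 85 °C for 10 min and cooled to room temperature, then mixed with ligand at the stated concentration. FAM was excited at 492 nm and read at 516 nm every 0.5 °C from 25 to 100 °C, with a 30 s hold before each reading. ΔTm was taken against a buffer-only control, in triplicate.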

Homo sapiens [3] = organism: Homo sapiens; assay: Binding affinity to hairpin 5'-FAM-TATAGCTATAT7ATAGCTATA-TAMRA-3' (unknown origin) assessed as melting temperature at 1 uM by FRET assay; method in brief: as §1
Homo sapiens [4] = organism: Homo sapiens; assay: Binding affinity to c-KIT G-quadruplex 5'-FAM-G3CG3CGCGAG3AG4-TAMRA-3' (unknown origin) assessed as melting temperature at 1 uM by FRET assay; method in brief: as §1
[5] = Binding affinity to hairpin 5'-biotin-d[T10ATAGCTATAT7ATAGCTATA]-3' (unknown origin) assessed as dissociation constant by surface plasmon resonance assay; set-up: species or system Homo sapiens
Method in brief: (§2)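 Biotinylated DNA was annealed in 20 mM Tris-HCl, 200 mM KCl, pH 7.4, and captured on a streptavidin chip at ~400 RU. Running buffer: 20 mM KH2PO4, 150 mM KCl, 0.005% P20, 0.5 mM EDTA, pH 7.4. Ligand at 10–1000 nM was injected for 120 s in random order, with blank flow-cell subtraction. KD came from a steady-state affinity fit of Req against concentration; "not detected" means no significant binding at 1 µM.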

Homo sapiens [6] = organism: Homo sapiens; assay: Binding affinity to c-KIT G-quadruplex 5'-FAM-G3CG3CGCGAG3AG4-TAMRA-3' (unknown origin) assessed as melting temperature at 2 uM by FRET assay; method in brief: as §1
[7] = Binding affinity to human telomeric 5'-biotin-d[T7(T2AG3)4]-3' assessed as dissociation constant (KD) by surface plasmon resonance assay; method in brief: as §2
[8] = Binding affinity to c-KIT G-quadruplex 5'-biotin-d[T9G3CG3CGCGAG3AG4]-3' (unknown origin) assessed as dissociation constant by surface plasmon resonance assay; set-up: species or system Homo sapiens; method in brief: as §2
Homo sapiens [9] = organism: Homo sapiens; assay: Binding affinity to c-KIT G-quadruplex 5'-FAM-G3CG3CGCGAG3AG4-TAMRA-3' (unknown origin) assessed as melting temperature at 0.5 uM by FRET assay; method in brief: as §1
Homo sapiens [10] = organism: Homo sapiens; assay: Binding affinity to human telomeric 5'-FAMd(G3[T2AG3]3)-TAMRA-3' assessed as melting temperature at 1 uM by FRET assay; method in brief: as §1
Homo sapiens [11] = organism: Homo sapiens; assay: Binding affinity to hairpin 5'-FAM-TATAGCTATAT7ATAGCTATA-TAMRA-3' (unknown origin) assessed as melting temperature at 0.5 uM by FRET assay; method in brief: as §1
Homo sapiens [12] = organism: Homo sapiens; assay: Binding affinity to human telomeric 5'-FAMd(G3[T2AG3]3)-TAMRA-3' assessed as melting temperature at 2 uM by FRET assay; method in brief: as §1
Homo sapiens [13] = organism: Homo sapiens; assay: Binding affinity to hairpin 5'-biotin-d[T10ATAGCTATAT7ATAGCTATA]-3' (unknown origin) assessed as melting temperature at 1 uM by surface plasmon resonance assay; method in brief: as §2
Homo sapiens [14] = organism: Homo sapiens; assay: Displacement of thiazole orange from c-KIT G-quadruplex 5'-G3CG3CGCGAG3AG4-3' (unknown origin) assessed as reduction of fluorescence by G4-FID assay
Method in brief: (§3)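 Done at 20 °C in 10 mM sodium cacodylate pH 7.3 with 100 mM KCl; 22AG was also run with 100 mM NaCl. 0.25 µM prefolded DNA carried thiazole orange: 0.50 µM for 22AG and c-KIT, 0.75 µM for ds26. Ligand was titrated from 0.2 to 10 equivalents, with 3 min equilibration per step. Displacement = 100 − (FA/FA0 × 100), from emission area 510–750 nm (excitation 501 nm). DC50 was taken as 50% displacement; otherwise the displacement at 2.5 µM ligand is given.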

Homo sapiens [15] = organism: Homo sapiens; assay: Binding affinity to human telomeric 5'-FAMd(G3[T2AG3]3)-TAMRA-3' in Na+ solution assessed as melting temperature at 0.5 uM by FRET assay
Method in brief: (§4)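 Telomeric FRET probe in Na+ buffer: 100 mM NaCl, 10 mM LiCl, 10 mM cacodylate, pH 7.3. Probe was diluted to 400 nM and annealed at 85 °C for 10 min, then cooled to room temperature; ligand was added at the stated concentration. Emission at 516 nm (excitation 492 nm) was read in 0.5 °C steps from 25 to 100 °C, with a 30 s hold per step. ΔTm versus buffer control, triplicate.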

Homo sapiens [16] = organism: Homo sapiens; assay: Binding affinity to human telomeric 5'-AG3(T2AG3)3-3' by circular dichroism spectroscopy
Method in brief: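 DNA at 2 µM final in 10 mM Tris-HCl, 100 mM KCl, pH 7.4 was annealed at 95 °C for 10 min and slowly cooled. Ligand was then added at several final concentrations. Spectra were recorded from 220 to 320 nm in a 5 mm cell at 25 °C, averaged over five scans and buffer-corrected, to assess whether the G-quadruplex fold was retained.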

Homo sapiens [17] = organism: Homo sapiens; assay: Binding affinity to c-KIT G-quadruplex 5'-G3CG3CGCGAG3AG4-3' (unknown origin) by circular dichroism spectroscopy
Homo sapiens [18] = organism: Homo sapiens; assay: Displacement of thiazole orange from human telomeric 5'-AG3(T2AG3)3-3' (unknown origin) in Na+ solution assessed as reduction of fluorescence by G4-FID assay; method in brief: as §3
Homo sapiens [19] = organism: Homo sapiens; assay: Binding affinity to human telomeric 5'-FAMd(G3[T2AG3]3)-TAMRA-3' in Na+ solution assessed as melting temperature at 1 uM by FRET assay; method in brief: as §4
Homo sapiens [20] = organism: Homo sapiens; assay: Displacement of thiazole orange from human telomeric 5'-AG3(T2AG3)3-3' (unknown origin) in K+ solution assessed as reduction of fluorescence by G4-FID assay; method in brief: as §3
Homo sapiens [21] = organism: Homo sapiens; assay: Displacement of thiazole orange from human telomeric 5'-AG3(T2AG3)3-3' (unknown origin) assessed as reduction of fluorescence at 2.5 uM by G4-FID assay; method in brief: as §3
Homo sapiens [22] = organism: Homo sapiens; assay: Binding affinity to human telomeric 5'-FAMd(G3[T2AG3]3)-TAMRA-3' in Na+ solution assessed as melting temperature at 2 uM by FRET assay; method in brief: as §4
Homo sapiens [23] = organism: Homo sapiens; assay: Displacement of thiazole orange from 5'-CA2TCG2ATCGA2T2CGATC2GAT2G-3' (unknown origin) assessed as reduction of fluorescence at 2.5 uM by G4-FID assay; method in brief: as §3

Row | Compound | Ratio (Homo sapiens [1]) | ΔTm (Homo sapiens [2]) [°C] | ΔTm (Homo sapiens [3]) [°C] | ΔTm (Homo sapiens [4]) [°C] | Kd [5] [nM] | ΔTm (Homo sapiens [6]) [°C] | Kd [7] [nM] | Kd [8] [nM] | ΔTm (Homo sapiens [9]) [°C] | ΔTm (Homo sapiens [10]) [°C] | ΔTm (Homo sapiens [11]) [°C] | ΔTm (Homo sapiens [12]) [°C] | inhibition (Homo sapiens [13]) | ΔTm (Homo sapiens [15]) [°C] | ΔTm (Homo sapiens [19]) [°C] | ΔTm (Homo sapiens [22]) [°C] | other results
1 | NCCCCn1cc(-c2ccc3ccc4ccc(-c5cn(CCCCN)nn5)nc4c3n2)nn1 | 2 | 10.1 | 1.3 | 13.6 | 1060 | 15.2 | 115 | 50 | 11.1 | 12.9 | 1 | 15.8 |  |  |  |  | 
2 | CC(C)/N=C(/NCCn1cc(-c2ccc3ccc4ccc(-c5cn(CCN/C(=N\C(C)C)NC(C)C)nn5)nc4c3n2)nn1)NC(C)C | 13 | 4.2 | 1.1 | 10.4 |  | 12.5 | 567 | 40 | 7.4 | 9.7 | 0.7 | 13.6 | inactive |  |  |  | 
3 | N=C(N)NCCCCn1cc(-c2ccc3ccc4ccc(-c5cn(CCCCNC(=N)N)nn5)nc4c3n2)nn1 | 2 | 12.2 | 3.7 | 16.8 | 1020 | 18.5 | 61 | 29 | 13.8 | 17.3 | 1.7 | 21.8 |  |  |  |  | 
4 | N=C(N)NCCCn1cc(-c2ccc3ccc4ccc(-c5cn(CCCNC(=N)N)nn5)nc4c3n2)nn1 | 2 | 12.2 | 2.8 | 16.1 | 1060 | 18.4 | 57 | 28 | 11.4 | 18 | 1.6 | 22 |  | 6.6 | 11.4 | 16.4 | Q50 (Homo sapiens [14]): 0.25 µM; Activity (Homo sapiens [16]): Active; Activity (Homo sapiens [17]): Active; Q50 (Homo sapiens [18]): > 2.5 µM; Q50 (Homo sapiens [20]): 0.94 µM; inhibition (Homo sapiens [21]): 47%; inhibition (Homo sapiens [23]): 21%
5 | N=C(N)NCCn1cc(-c2ccc3ccc4ccc(-c5cn(CCNC(=N)N)nn5)nc4c3n2)nn1 | 2 | 11 | 2.5 | 13.9 | 1120 | 16.4 | 75 | 50 | 11 | 15 | 1.2 | 18.9 |  |  |  |  | 
6 | NCCCn1cc(-c2ccc3ccc4ccc(-c5cn(CCCN)nn5)nc4c3n2)nn1 | 2 | 10.3 | 1.2 | 11.8 | 914 | 13.9 | 75 | 45 | 9.8 | 13.3 | 1.1 | 16.1 |  | 5.1 | 8.4 | 11.9 | 
7 | CC(C)/N=C(/NCCCn1cc(-c2ccc3ccc4ccc(-c5cn(CCCN/C(=N\C(C)C)NC(C)C)nn5)nc4c3n2)nn1)NC(C)C | 13 | 3.2 | 1.3 | 12 |  | 14.6 | 440 | 33 | 8.3 | 9.5 | 0.7 | 14.5 | inactive | 2.8 | 4.3 | 8.8 | 
8 | C[n+]1ccc(-c2c3nc(c(-c4cc[n+](C)cc4)c4ccc([nH]4)c(-c4cc[n+](C)cc4)c4ccc([nH]4)c(-c4cc[n+](C)cc4)c4nc2C=C4)C=C3)cc1 |  | 19.7 | 14.8 | > 25 |  |  |  |  | > 25 | 23.1 | 9.3 | > 35 |  |  |  |  | 
9 | NCCn1cc(-c2ccc3ccc4ccc(-c5cn(CCN)nn5)nc4c3n2)nn1 | 2 | 4.4 | 0.6 | 4.9 | 1180 | 6.2 | 139 | 47 | 3.7 | 5.5 | 0.4 | 6.8 |  |  |  |  | 
10 | CC(C)/N=C(/NCCCCn1cc(-c2ccc3ccc4ccc(-c5cn(CCCCN/C(=N\C(C)C)NC(C)C)nn5)nc4c3n2)nn1)NC(C)C | 2 | 5.1 | 1.3 | 13.9 |  | 15.9 | 176 | 35 | 10.3 | 15.1 | 0.8 | 18.1 | inactive |  |  |  | 
